Source: ChEMBL document CHEMBL1177852, “Design and preparation of aza-analogues of benzo[c]phenanthridine framework with cytotoxic and antiplasmodial activities” (Eur J Med Chem, 2010)

Tests used:
Plasmodium falciparum [1] = assay: Antiplasmodial activity against chloroquine-resistant Plasmodium falciparum FcB1/Columbia after 48 hrs; type: functional, organism-based
Method in brief: (§1)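 P. falciparum cultured by Trager–Jensen method with modifications; cultures synchronized by 5% D-sorbitol lysis. Parasites incubated with compound at increasing dilutions for 48 h; growth read out as [3H]hypoxanthine incorporation.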

Plasmodium falciparum [2] = assay: Antiplasmodial activity against chloroquine-sensitive Plasmodium falciparum F32 after 48 hrs; type: functional, organism-based; details: F32, 48 h; method in brief: as §1
MCF7 = assay: Cytotoxicity against human MCF7 cells after 48 hrs by [3H]hypoxanthine incorporation assay; type: functional, cell-based
Method in brief: (§2)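 MCF7 and Vero cells cultured as for P. falciparum, but with 5% fetal calf serum in place of 5% human serum. Drugs added at various concentrations; growth measured by [3H]hypoxanthine incorporation after 48 h incubation.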

Vero = assay: Cytotoxicity against african green monkey Vero cells after 48 hrs by [3H]hypoxanthine incorporation assay; type: cell-based; details: Chlorocebus sabaeus; method in brief: as §2

SMILES | IC50 (Plasmodium falciparum [1]) [µM] | IC50 (Plasmodium falciparum [2]) [µM] | IC50 (MCF7) [µM] | IC50 (Vero) [µM]
Cn1c(=O)c2ccccc2c2c3cccnc3ccc21 | 80.7 | 96.1 | 11.5 | 1.75
Cn1c(=O)c2ccccc2c2c3ccccc3ncc21 | 14.8 | 32.7 | 30.9 | 22.3
Cn1c(=O)c2ccccc2c2ccc3cccnc3c21 | 38.2 | 36.3 | 16.5 | 3.35
Cn1c(=O)c2ccccc2c2ccc3ncccc3c21 | 22.3 | 17.6 | 12.5 | 3.5
COc1cccc2c1C(=O)c1c(O)c3c(c(O)c1C2=O)C[C@@](O)(C(=O)CO)C[C@@H]3O[C@H]1C[C@H](N)[C@H](O)[C@H](C)O1 [DOXORUBICIN] |  |  | 0.41 | 7.4
Cn1c(=O)c2ccccc2c2ccc3cnccc3c21 | 54.8 | 61 | 11.9 | 2.3
Cn1c(=O)c2ccccc2c2nc3ccccc3cc21 | 181 | 355 | 154 | 42
Cn1c(=O)c2ccccc2c2cc3ncccc3cc21 | 154 | 123 | 0.6 | 2.85
